Experimental data from different studies.
Compare with care: the assays were run in different laboratories.
Read-out: enzyme activity
Action: inhibitor
HIPK4: Homeodomain-interacting protein kinase 4 (HIPK4, Homo sapiens, UniProt Q8NE63)
MARK2: Serine/threonine-protein kinase MARK2 (MARK2, Homo sapiens, UniProt Q7KZI7)
Rps6ka1: Ribosomal protein S6 kinase alpha-1 (Rps6ka1, Rattus norvegicus, UniProt Q63531)

O=C(O)c1ccc2c(c1)nc(Nc1cccc(F)c1)c1ccncc12
remaining activity (HIPK4; radiometric; 1 µM): 1%

Cc1nn(CC(F)(F)F)cc1Nc1nccc(NCc2ccc(S(N)(=O)=O)cc2)n1
remaining activity (MARK2; radiometric; 1 µM): 108%

CC1CS(=O)(=O)CCN1/N=C/c1ccc([N+](=O)[O-])o1 (stereo not shown)
remaining activity (TcPGFS (Trypanosoma cruzi, UniProt Q8I6L9); 200 µM): 6%

N#Cc1cccc(Nc2nc3cc(C(=O)O)ccc3c3cncnc23)c1
remaining activity (HIPK4; radiometric; 1 µM): 35%

Cc1cnc(NC2CCOCC2)nc1-n1cnc(C(=O)NC(CN)c2cc(F)cc(Cl)c2)c1 (stereo not shown)
remaining activity (Rps6ka1; radiometric; 1 µM): 53%

NS(=O)(=O)c1ccc(CNc2ccnc(Nc3cccc(NC(=O)N4CCCC4)c3)n2)cc1
remaining activity (MARK2; radiometric; 1 µM): 115%

CCCOc1ccc(OC)c(F)c1C(=O)c1ccc(C(=O)N[C@@H]2CNC[C@H]2NC(=O)c2ccc3[nH]ncc3c2)cc1
remaining activity (Rps6ka1; 0.1 µM): 119%

O=C(O)c1ccc2c(c1)nc(NCCc1cccc(F)c1)c1ccncc12
remaining activity (HIPK4; radiometric; 1 µM): -10%

COc1cc(Cl)c(C(=O)N[C@@H](CN[C@H]2CC[C@@H](N)CC2)Cc2ccc(C#N)cc2)cc1-c1ccc(CN[C@H](C)c2ccc(C)cc2)o1
remaining activity (Wee1-like protein kinase 2 (WEE2, Homo sapiens, UniProt P0C1S8); 1 µM): 89%

Cc1ccc(C(=O)Nc2ccc(CN3CCN(C)CC3)c(C(F)(F)F)c2)cc1C#Cc1cnc2cccnn12
remaining activity (Uncharacterized serine/threonine-protein kinase SBK3 (SBK3, Homo sapiens, UniProt P0C264); 23.5 nM): 89%
